Bioassay records from PubChem BioAssay.
This is a sample that favours compounds with a hit; in the whole collection about 1.6% have one here.
RAD54 branch = inhibitors of human RAD54 branch migration; RAD54 Holliday junction branch migration, FAM/BHQ fluorescence; inhibition, % at 10.4 µM; AID 602329; hit rate 0.14% among 360,000; Q92698;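 active means mean normalized replicate activity at least 40 and at least half of replicates scoring 40 or more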;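 further: 0% = median of neutral control wells and 100% = median of positive control wells; inhibitors cause a drop in the FAM fluorescence signal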
S100A4 MyoIIA = blocks human S100A4 binding to myosin IIA peptide. P26447. S100A4/TAMRA-MyoIIA peptide fluorescence polarization. inhibition, % at 10.7 µM. hit rate 0.14% among 360,000. AID 652163;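 active means mean inhibition of at least 70% across replicates, with every replicate also reaching that level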
Target sequence (P26447 whole entry, looked up): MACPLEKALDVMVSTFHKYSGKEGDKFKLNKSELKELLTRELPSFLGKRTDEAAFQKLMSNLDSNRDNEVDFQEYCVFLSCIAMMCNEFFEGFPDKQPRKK
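Test system: S100A4 monomer protein; Medium: HEPES pH 7.2 with CaCl2, KCl, NaCl, DTT, Triton; Probe or stimulus: TAMRA-labelled myosin IIA heavy-chain peptide probe, 5 nM; Doses: one dose per compound; Times: polarization read 5 min after assay mix addition, stable 5–60 min; Benchmarks: neutral control DMSO, positive control TFP.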
SR-BI DiI inh = mouse SR-BI HDL lipid transfer inhibition; AID 488896; ldlA[mSR-BI] CHO cells, DiI-HDL uptake fluorescence, 3 h; inhibition, % at 12.5 µM; hit rate 0.96% among 320,000; Q61009;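 active means mean replicate inhibition of at least 70% and a set share of replicates each scoring 70 or more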;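 further: 0% = median of neutral control wells and 100% = median of positive control wells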
Target sequence (Q61009 whole entry, looked up): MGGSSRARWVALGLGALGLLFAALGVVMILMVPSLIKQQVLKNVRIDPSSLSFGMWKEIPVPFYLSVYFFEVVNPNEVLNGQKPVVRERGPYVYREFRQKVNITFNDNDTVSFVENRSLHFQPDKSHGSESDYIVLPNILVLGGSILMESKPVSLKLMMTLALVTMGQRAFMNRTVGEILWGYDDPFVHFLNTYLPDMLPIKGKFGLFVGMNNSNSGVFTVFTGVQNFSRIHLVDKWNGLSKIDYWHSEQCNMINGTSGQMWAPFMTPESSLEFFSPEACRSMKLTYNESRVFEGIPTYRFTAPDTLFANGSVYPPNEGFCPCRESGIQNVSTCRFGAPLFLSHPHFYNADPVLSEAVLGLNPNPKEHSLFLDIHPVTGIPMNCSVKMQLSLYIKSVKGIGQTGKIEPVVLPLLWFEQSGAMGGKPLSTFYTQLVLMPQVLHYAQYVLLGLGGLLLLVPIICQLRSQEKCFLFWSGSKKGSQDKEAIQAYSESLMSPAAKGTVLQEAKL
SR-BI uptake up = activators of SR-BI mediated HDL lipid uptake | CHO ldlA[mSR-BI] cells, DiI-HDL uptake fluorescence, 3 h; 100 = double the neutral-control signal | activation, % at 12.5 µM | hit rate 0.096% among 320,000 | AID 504775;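 active means mean replicate activation of at least 60% and every replicate at or above 60%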;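 further: 0% = median plate neutral-control signal and 100% = twice that signal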
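Test system: SR-BI-overexpressing, LDLR-lacking CHO cells. Measured by: DiI fluorescence, bottom read. Medium: Ham's F12 with 0.5% BSA, HEPES 25 mM, pH 7.4. Timing: 3 h uptake period with compound, 37 °C.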
PvdQ acylase = blocks Pseudomonas aeruginosa PvdQ acylase activity; AID 488965; hit rate 0.063% among 340,000; purified PvdQ acylase, fluorescence plate reader; inhibition, % at 10 µM; in the data active means inhibition above about 30%, passing the limit was not always enough;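 further: 0% = vehicle neutral wells and 100% = reference inhibitor wells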
dFosB act = enhances mouse delta FosB homodimer DNA binding. purified delta FosB, TAMRA-CDK5 oligo fluorescence polarization; percent of positive-control signal above neutral wells. activation, % at 25 µM. hit rate 0.99% among 340,000;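 active means mean activation above about 17%, with every replicate also reaching it, limit read from the data, passing the limit was not always enough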
Numbers without * were called inactive; nt = no result shown.

SMILES	RAD54 branch	S100A4 MyoIIA	SR-BI DiI inh	SR-BI uptake up	PvdQ acylase	dFosB act
CCCCn1c(Oc2ccc(C(=O)OC)cc2)nc2c1c(=O)n(C)c(=O)n2C	-13	nt	92*	-92	2	-5
C[C@@H]1CN([C@H](C)CO)C(=O)Cc2cc(NC(=O)C3CCCCC3)ccc2O[C@@H]1CN(C)Cc1ccc(Cl)c(Cl)c1	1	-16	nt	nt	nt	nt
O=C(CCC(=O)Nc1ccc(Br)cc1)N/N=C/c1ccccc1O	-9	-2	-3	3	-4	29*
c1ccc(CN=C2NN=C(c3cc4ccccc4o3)CS2)cc1	nt	nt	-1	1	0	-11
COc1cccc(/C=C/C(=O)OCC(=O)c2c[nH]c3ccccc23)c1	-7	-2	6	-6	-6	-6
C[C@H](CO)N1C[C@H](C)[C@H](CN(C)CC2CCOCC2)Oc2ncc(C#Cc3ccccc3)cc2C1=O	2	4	nt	nt	nt	nt
C[C@@]12C(=O)OC(=O)[C@]1(C)C1CCC2O1	3	-3	89*	-89	-1	7
C[C@@H]1CN([C@H](C)CO)C(=O)c2cc(/C=C/c3ccccc3)cnc2O[C@H]1CN(C)C(=O)CN(C)C	9	-3	nt	nt	nt	nt
CN(C(=O)COC(=O)c1cc(S(=O)(=O)N2CCCCC2)ccc1Cl)c1ccccc1	-10	-1	72*	-72	-9	-6
O=C(Cn1cnc2c(nnn2Cc2ccc(F)cc2)c1=O)Nc1cccc(F)c1	nt	-4	-40	40	1	11
COc1cccc(NC(=O)c2ccc(NS(=O)(=O)c3cccs3)cc2)c1	12	1	77*	-77	-8	-4
CC=Cc1ccc2n(c1=O)C[C@@H]1[C@@H](CO)[C@H](C(=O)NCC(F)(F)F)[C@H]2N1C(=O)C1CCCC1 (mixture of isomers)	nt	-18	nt	nt	nt	nt
Cc1ccc(S(=O)(=O)Nc2ccc3c(c2)C(=O)N([C@@H](C)CO)C[C@H](C)[C@@H](CN(C)Cc2ccc(C(=O)O)cc2)OCCCC[C@H](C)O3)cc1	1	2	nt	nt	nt	nt
O=C(N/N=C/c1ccc(O)cc1)c1cccc(C(F)(F)F)c1	nt	nt	20	-20	-5	1
CCCn1c2ccc(/C(C)=N\O)cc2c2cc(/C(C)=N/O)ccc21	nt	nt	101*	-101	-15	-2
O=C(NCC[C@H]1CC[C@H](NS(=O)(=O)c2ccccc2)[C@@H](CO)O1)c1cc(Cl)cc(Cl)c1	3	76*	nt	nt	nt	nt
O=C(Nc1cccnc1)c1cc(-c2ccc(Cl)c(Cl)c2)on1	-7	-10	-7	7	-7	76*
Cc1cc(C)c(C#N)c(SCC(=O)Nc2ccccc2C)n1	nt	-2	11	-11	-11	2
Cc1cc2oc(=O)cc(-c3ccccc3)c2c(C)c1-c1ccc(CO)cc1	-7	0	75*	-75	-16	-12
COc1ccc(NC(=O)c2cc3ccccc3cc2OC)cc1	-6	-15	50	-50	-1	-2
Cc1cccc(C)c1NC(=O)Cn1c(=O)c2cccn2c2ccccc21	12	-6	-2	2	-7	29*
Cc1cccc(S(=O)(=O)N2CC[C@@H]3[C@H](CO)Nc4ccc(C#Cc5cccc(F)c5)cc4[C@@H]32)c1	11	-6	nt	nt	nt	nt
O=C(Nc1ccc(N2CCN(Cc3ccccc3)CC2)cc1)c1ccccc1[N+](=O)[O-]	nt	9	20	-20	-10	-9
CCOC(=O)c1cc(NC(=O)N(C)C2CCCCC2)c(C)nc1C	-2	-9	74*	-74	4	-4
O=C(C1CCC1)N1CC2(C1)[C@H](c1ccccc1)[C@@H](CO)N2Cc1ccc(Cl)cc1	nt	-15	nt	nt	nt	nt
SMILES	RAD54 branch	S100A4 MyoIIA	SR-BI DiI inh	SR-BI uptake up	PvdQ acylase	dFosB act
Cc1ccc(CNC(=O)CCCn2c(=O)c3ccccc3n(CC(=O)NCc3ccco3)c2=O)cc1	-4	nt	5	-5	-17	0
Cc1ccc(C)c(NC(=O)C2CCCN(S(=O)(=O)c3c(C)noc3/C=C/N(C)C)C2)c1 (centres undefined)	-1	122*	5	-5	2	-4
COc1cc(C2=NC(CO)(CO)CO2)cc(OC)c1OC	-7	-2	-448	448*	-7	3
CC(C)C#Cc1ccc2c(c1)O[C@@H](CN(C)C(=O)Cc1ccccn1)[C@@H](C)CN([C@H](C)CO)S2(=O)=O	-4	5	nt	nt	nt	nt
COc1ccc(-c2nc(NC(=O)c3ccc(OCC(=O)N4CCOCC4)c(OC)c3)sc2C)cc1	nt	nt	71*	-71	-20	1
O=S(=O)(NCCN1CCCC1)c1ccc(Br)cc1	-2	3	-62	62*	9	-2
CCOC(=O)c1c(NC(=O)C2=C(C)NC(=S)NC2c2ccc(F)cc2F)sc(C)c1C (centres undefined)	-1	-2	53	-53	-12	1
C[C@@H]1CN([C@H](C)CO)C(=O)Cc2cc(NS(=O)(=O)c3ccccc3)ccc2O[C@@H]1CN(C)Cc1ccccc1	-3	79*	nt	nt	nt	nt
CN(c1ncnc(N)c1[N+](=O)[O-])C1CCCCC1	0	0	-41	41	38*	3
c1ccc2oc(C3=NNC(=NC4CC4)SC3)cc2c1	nt	-2	82*	-82	2	-13
CCCC(=O)Nc1ccc2c(c1)OC[C@H](C)N(C(=O)c1cnccn1)C[C@H](C)[C@@H](OC)CN(C)C2=O	nt	-7	nt	nt	nt	nt
CNC[C@H]1Oc2ccc(NC(=O)Nc3ccc(F)cc3)cc2CC(=O)N([C@H](C)CO)C[C@@H]1C	4	-28	nt	nt	nt	nt
CCCC#Cc1ccc2c(c1)O[C@H](CN(C)C(=O)CC1CC1)[C@@H](C)CN([C@@H](C)CO)S2(=O)=O	8	-5	nt	nt	nt	nt
Cc1nn(-c2ccccc2)c(N2CCCC2)c1/C=N/Nc1ccc(S(N)(=O)=O)cc1[N+](=O)[O-]	nt	3	80*	-80	-8	-8
O=[N+]([O-])c1ccc(Nc2cccc3c2[nH]c2c(-c4ccccc4)nccc23)c([N+](=O)[O-])c1	nt	-3	79*	-79	0	5
O=C(COC(=O)c1cc(S(=O)(=O)N2CCCCC2)ccc1Cl)NC1CCCCC1	11	-5	nt	nt	nt	nt
C[C@H](CO)N1C[C@H](C)[C@H](CN(C)C(=O)Nc2ccc(F)cc2)Oc2c(NC(=O)NC3CCCCC3)cccc2C1=O	0	-2	nt	nt	nt	nt
Cc1cc(NC(=O)c2cc(-c3ccccn3)nc3ccc(Br)cc23)no1	16	9	29	nt	5	58*
